Screening data as filed in PubChem BioAssay.
Sampled rows, rich in hits. Any-hit rate of the full collection: about 1.6%.
TLR9-MyD88 block: TLR9-MyD88 interaction inhibition; Q9NR96+Q99836; CHO BLA complementation TLR9-MyD88, CCF4 FRET ratio; inhibition, % at 4.98 µM; hit rate 0.21% among 340,000; AID 504734;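 active means inhibition above the mean over all tested compounds plus 3 SD, cut at about 21% in these data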
Dynein cargo inh: blocks dynein driven cargo transport along microtubules | z-score, hits read low | hit rate 0.47% among 220,000 | 3617.4 mouse cells, GR-EGFP nuclear translocation imaging; test concentration mostly 20 µM; stimulated with dexamethasone, 1 µM; stronger effect = lower value;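 active means plate z-score of nuclear minus cytoplasmic receptor signal below a set negative limit, without overly bright fluorescence or cell loss, cut at about -3.5 in these data, passing the limit was not always enough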;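 further: z-score of nuclear minus cytoplasmic ring GR-EGFP intensity difference per well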
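Buffer or medium – tet-free medium with charcoal-stripped serum · Signal – automated 10x imaging of fixed Hoechst-stained cells · Also added – dexamethasone agonist, 1.0 µM final, for 30 min · Incubation – induction 48 h, compound 1 h, agonist 30 min · Read-out – GR-EGFP nuclear translocation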
TLR4 MyD88 comp: blocks binding of human TLR4 to MyD88. inhibition, % at 8.4 µM. AID 861. hit rate 0.18% among 200,000. HeLa CL3-4 TLR4/MyD88 BLA complementation, FRET ratio; in the data active means inhibition above about 25%
ABHD5-PLIN5 inh: ABHD5-PLIN5 protein interaction inhibition; Q00G26+Q8WTS1; Split G. princeps luciferase complementation, luminescence, 4 h; inhibition, % at 4 µM; hit rate 0.78% among 360,000; AID 602281;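 active means inhibition above the mean inhibition across every tested compound plus 3 SD, cut at about 22% in these data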
Beta2AR agonist: agonists of human beta-2 adrenergic receptor inducing internalization. P07550. Am2.2-beta2AR cells, FAP receptor internalization, flow cytometry. response, % (no concentration beside the values). hit rate 0.43% among 340,000;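 active means response above a set limit, near 3 SD of response in nonfluorescent compounds, cut at about 42% in these data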
Target sequence (P07550 whole entry, looked up): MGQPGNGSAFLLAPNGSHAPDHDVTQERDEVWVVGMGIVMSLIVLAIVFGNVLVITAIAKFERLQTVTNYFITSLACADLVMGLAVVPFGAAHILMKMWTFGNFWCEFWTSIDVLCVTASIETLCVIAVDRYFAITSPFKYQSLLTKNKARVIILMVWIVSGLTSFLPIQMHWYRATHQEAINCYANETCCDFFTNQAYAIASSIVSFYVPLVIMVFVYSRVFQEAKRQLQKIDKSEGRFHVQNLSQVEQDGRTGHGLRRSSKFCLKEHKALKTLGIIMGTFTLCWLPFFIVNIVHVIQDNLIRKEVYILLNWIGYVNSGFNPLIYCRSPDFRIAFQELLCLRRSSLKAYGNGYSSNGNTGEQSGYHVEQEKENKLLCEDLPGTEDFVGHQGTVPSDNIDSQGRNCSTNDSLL
NOD2 RIPK2 PPI: inhibitors of human NOD2-RIPK2 interaction; O43353; CHO BLA complementation NOD2-RIPK2, CCF4 ratio; inhibition, % at 4.98 µM; hit rate 0.38% among 360,000; AID 624267; in the data active means inhibition above about 21%
A number is an active result; . = inactive; / = no result shown.

SMILES	TLR9-MyD88 block	Dynein cargo inh	TLR4 MyD88 comp	ABHD5-PLIN5 inh	Beta2AR agonist	NOD2 RIPK2 PPI
CC(SC#N)C(=O)C12CC3CC(CC(C3)C1)C2 (configuration not stated)	.	-6.8	.	.	.	.
COc1ccc(-c2cc(-c3ccccc3)c(C#N)c(S(C)=O)n2)cc1 (configuration not stated)	.	.	.	.	44	.
CN(C)CCNc1nc(-c2ccco2)c2c(c1C#N)CC(C)(C)OC2	.	.	.	.	.	.
O=c1[nH]c(=S)[nH]cc1Oc1ccc(Br)cc1Br	.	/	/	.	.	.
COCCN(CC1CCCN(C2Cc3ccccc3C2)C1)C(=O)CCC(N)=O (configuration not stated)	.	/	/	.	.	.
CC1C/C(=C/c2ccccn2)C(=O)/C(=C/c2ccccn2)C1 (configuration not stated)	.	-5.77	.	75.7	.	.
Cc1ccc(CNS(=O)(=O)c2c(C(=O)N3CCCCC3)c(C)n(C)c2C)o1	.	/	/	.	.	.
C#CCOCCOCCOCCNc1nc(N2CCN(C(=O)CCCCCCCCCCNC(=O)[C@H](CO)n3cc(CCCSC)nn3)CC2)nc(N2CCN(C(=O)CCCCCCCCCCNC(=O)[C@H](CCCCN)n3cc(CCO)nn3)CC2)n1	.	/	/	49	.	.
O=C1CN(C(=O)COC(=O)/C=C/c2ccc(S(=O)(=O)N3CCOCC3)cc2)c2ccccc2N1	.	.	.	.	.	.
CCCCOc1ccc(Br)cc1/C(C)=N/NC1=NCCN1	.	.	.	.	48.2	.
Cc1ccccc1-c1nc(-c2ccc(NC(=O)c3cccs3)cc2)no1	.	.	.	.	.	.
O=C(c1cc(-c2ccco2)nn1-c1cccc(Cl)c1)N1CCCCC1	.	.	.	47.9	.	.
CCOC(=O)C1=C(Cc2ccc(Cl)cc2)C(=O)c2ccccc2C1=O	.	.	.	42.0	.	29.0
CC(c1nc2ccccc2[nH]1)n1c(-c2ccncc2)nc2ccccc21 (configuration not stated)	/	/	/	.	/	.
CC[C@H]1c2[nH]c3ccccc3c2C[C@@H]2C(=O)N(c3ccc(F)cc3)C(=O)N21	.	/	/	.	.	.
O=C(Oc1ccc2ccccc2c1Br)N1CCCCCC1	.	.	.	.	62	.
O=Nc1c(-c2c(O)[nH]c3cc(Br)ccc23)[nH]c2ccccc12	.	/	/	.	43	.
Cc1ccc(F)c(S(=O)(=O)NC(=O)C2(C)CCN2C(=O)CC2CCCCC2)c1 (configuration not stated)	/	/	/	.	/	.
C#CCOCCOCCOCCNc1nc(N2CCN(C(=O)CCCCCCCCCCNC(=O)Cn3cc(CCCCCN)nn3)CC2)nc(N2CCN(C(=O)CCCCCCCCCCNC(=O)Cn3cc(CCCCCN)nn3)CC2)n1	.	/	/	.	45	.
COc1ccccc1N1C(=O)c2ccc(C(=O)Nc3cccc(C(C)=O)c3)cc2C1=O	.	/	/	.	.	.
C#CCOCCOCCOCCNc1nc(N2CCN(C(=O)CCCCCCCCCCNC(=O)[C@H](CO)n3cc(CCCSC)nn3)CC2)nc(N2CCN(C(=O)CCCCCCCCCCNC(=O)[C@H](CCCN=C(N)N)n3cc(C[C@@H](C)CC)nn3)CC2)n1	.	/	/	70	89	21
Cc1ccc(-n2sc3ccccc3c2=O)cc1S(=O)(=O)N1CCCCC1	.	.	.	104.1	.	.
FC(F)(F)C1=Nc2cccc3cccc(c23)N1	.	/	/	.	82	.
CCCCCNC(=O)c1nc(-c2c(F)cccc2F)oc1-c1ccccc1	/	/	/	.	/	.
COC(=O)c1ccc(CN2CCC(Oc3cccc(C(=O)N4CCCC4)c3)CC2)cc1	.	/	/	.	.	.
SMILES	TLR9-MyD88 block	Dynein cargo inh	TLR4 MyD88 comp	ABHD5-PLIN5 inh	Beta2AR agonist	NOD2 RIPK2 PPI
Oc1ccc(/C=N/Nc2ccnc3cc(Cl)ccc23)c(O)c1O	.	/	/	.	105.9	.
CCCCCCNC(=O)O[C@H]1Cn2c(=O)ccc(=O)n2[C@@H]2CN(S(=O)(=O)c3ccc(C)cc3)C[C@]12O	.	/	/	23	/	.
C#CCOCCOCCOCCNc1nc(N2CCN(C(=O)CCCCCCCCCCNC(=O)[C@H]([C@@H](C)CC)n3cc(CCCCCN)nn3)CC2)nc(N2CCN(C(=O)CCCCCCCCCCNC(=O)[C@H]([C@@H](C)CC)n3cc(CCCCN=C(N)N)nn3)CC2)n1	75	/	/	59	.	69
CC1=NN(c2ccccc2)C(=O)/C1=C\C=C1\N(C)c2ccccc2C1(C)C	.	.	.	.	.	.
CCOC(=O)N1CCN(CC(O)COc2ccccc2C(C)C)CC1 (configuration not stated)	.	.	.	.	.	.
O=C1N(Cc2ccccc2)c2ccccc2OC1(F)F	/	/	/	.	/	.
COc1cccc(OC(=O)c2ccccc2)c1OC(=O)c1ccccc1	.	/	/	.	.	.
Fc1ccc(C2=Nc3cccc4cccc(c34)N2)cc1	.	.	.	.	.	.
Nc1c(C(=O)Nc2ccccc2)c2nc3ccccc3nc2n1-c1ccc(O)cc1	.	.	/	23	.	.
C#CCOCCOCCOCCNc1nc(N2CCN(C(=O)CCCCCCCCCCNC(=O)Cn3cc(C[C@@H](C)O)nn3)CC2)nc(N2CCN(C(=O)CCCCCCCCCCNC(=O)[C@H](CCCN=C(N)N)n3cc(C[C@@H](C)CC)nn3)CC2)n1	.	/	/	55	57	24
Cc1ccc(NC=C(S(=O)(=O)c2ccccc2)S(=O)(=O)c2ccccc2)c(C)c1	.	.	.	.	.	.
CCN(CC(=O)Nc1ccc(NC(C)=O)cc1)C(=O)C1(c2ccccc2)CC1	.	/	/	.	.	.
COc1cc2c(O)c3c(c(-c4ccc5c(c4)OCO5)c2cc1OC)C(=O)OC3	.	.	.	.	45	.
O=C(NCc1ccco1)c1ccc(-c2ccc3nccn3c2)cc1	/	/	/	22	/	.
COC(=O)C(=C/C=C/c1ccco1)C(=O)OC	.	.	/	23	.	.
Cc1ccnc(Sc2ccc([N+](=O)[O-])cc2[N+](=O)[O-])n1	.	-4.78	.	.	.	.
Cc1ccc(-c2cc(C(=O)Nc3cccnc3)c3ccccc3n2)o1	.	-4.4	.	.	.	.
O=C(NCc1nc(-c2ccccc2)no1)c1ccc2c(c1)OCO2	.	.	.	.	.	.
